Measured values from ChEMBL document CHEMBL1125087, “Synthesis and biological activity of new HMG-CoA reductase inhibitors. 1. Lactones of pyridine- and pyrimidine-substituted 3,5-dihydroxy-6-heptenoic (-heptanoic) acids” (J Med Chem, 1990).

Tests used:
[1] = molecular target: T1, 3-hydroxy-3-methylglutaryl-coenzyme A reductase (Rattus norvegicus, UniProt P51639); experiment: In vitro inhibition of rat liver HMG-CoA reductase
T1 sequence (P51639 whole entry): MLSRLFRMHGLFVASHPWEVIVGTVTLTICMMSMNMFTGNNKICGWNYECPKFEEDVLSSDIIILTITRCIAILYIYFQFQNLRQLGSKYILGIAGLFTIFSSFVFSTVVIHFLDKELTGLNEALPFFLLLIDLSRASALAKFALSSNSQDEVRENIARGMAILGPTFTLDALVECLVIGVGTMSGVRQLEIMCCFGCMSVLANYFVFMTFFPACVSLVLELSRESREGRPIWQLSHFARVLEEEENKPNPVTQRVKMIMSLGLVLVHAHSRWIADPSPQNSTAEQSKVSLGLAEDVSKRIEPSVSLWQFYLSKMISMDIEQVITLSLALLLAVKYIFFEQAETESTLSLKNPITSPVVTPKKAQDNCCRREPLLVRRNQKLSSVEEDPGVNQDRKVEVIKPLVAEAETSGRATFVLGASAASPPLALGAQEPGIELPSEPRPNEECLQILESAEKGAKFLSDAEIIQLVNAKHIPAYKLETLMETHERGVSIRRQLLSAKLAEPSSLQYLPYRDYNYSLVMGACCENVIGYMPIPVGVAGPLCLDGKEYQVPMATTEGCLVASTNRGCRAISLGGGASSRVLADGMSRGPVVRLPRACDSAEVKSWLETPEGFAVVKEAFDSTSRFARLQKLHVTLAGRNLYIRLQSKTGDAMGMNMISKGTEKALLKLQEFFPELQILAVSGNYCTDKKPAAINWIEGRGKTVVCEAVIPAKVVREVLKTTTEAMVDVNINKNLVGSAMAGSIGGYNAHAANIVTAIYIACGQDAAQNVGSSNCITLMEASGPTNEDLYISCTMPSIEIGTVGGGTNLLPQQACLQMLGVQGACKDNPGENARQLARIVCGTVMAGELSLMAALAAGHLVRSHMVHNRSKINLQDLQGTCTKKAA
In short: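 Partially purified soluble HMG-CoA reductase from rat liver microsomes. Medium: 6 mM Tris, 2.5 mM EDTA, 2.5 mM DTT, 50 mM NADP, 50 mM glucose 6-phosphate, glucose-6-phosphate dehydrogenase, and 0.91 mM HMG-CoA with [14C]HMG-CoA. Lactones were opened with 1 equiv KOH to potassium dihydroxy carboxylates and tested at multiple concentrations. Incubated at 37 °C for 20 min, then stopped with HClO4. Run in triplicate; IC50 read from a %-inhibition-versus-concentration plot.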

[2] = molecular target: T2, 3-hydroxy-3-methylglutaryl-coenzyme A reductase (Homo sapiens) (UniProt P04035); experiment: Relative inhibition of HMG-CoA reductase compared to Mevinolin.
T2 sequence (whole entry): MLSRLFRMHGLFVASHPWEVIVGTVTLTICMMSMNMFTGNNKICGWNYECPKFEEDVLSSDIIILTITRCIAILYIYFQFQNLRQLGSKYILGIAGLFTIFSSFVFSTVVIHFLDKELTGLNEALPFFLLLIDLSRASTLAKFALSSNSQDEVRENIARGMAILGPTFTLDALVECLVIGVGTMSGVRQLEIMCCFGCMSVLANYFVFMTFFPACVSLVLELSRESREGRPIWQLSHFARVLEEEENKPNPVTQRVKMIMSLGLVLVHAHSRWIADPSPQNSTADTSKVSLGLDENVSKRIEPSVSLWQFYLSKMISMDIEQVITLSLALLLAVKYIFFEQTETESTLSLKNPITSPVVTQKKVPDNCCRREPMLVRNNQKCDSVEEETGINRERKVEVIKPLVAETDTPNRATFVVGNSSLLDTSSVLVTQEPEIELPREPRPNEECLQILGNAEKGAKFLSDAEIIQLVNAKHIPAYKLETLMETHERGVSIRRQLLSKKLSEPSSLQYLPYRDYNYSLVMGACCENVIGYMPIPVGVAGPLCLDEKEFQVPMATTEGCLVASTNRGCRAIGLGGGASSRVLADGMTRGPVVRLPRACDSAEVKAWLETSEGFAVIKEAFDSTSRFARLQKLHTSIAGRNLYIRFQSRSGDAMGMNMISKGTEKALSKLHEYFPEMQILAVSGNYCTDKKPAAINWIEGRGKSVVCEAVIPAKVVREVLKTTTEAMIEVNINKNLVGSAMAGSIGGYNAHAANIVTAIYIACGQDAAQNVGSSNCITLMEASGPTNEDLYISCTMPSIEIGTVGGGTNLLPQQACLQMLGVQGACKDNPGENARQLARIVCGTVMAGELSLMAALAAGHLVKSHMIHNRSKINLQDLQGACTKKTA

[3] = molecular target: T3, 3-hydroxy-3-methylglutaryl-coenzyme A reductase (Homo sapiens, UniProt P04035); experiment: Inhibition of cellular HMG-CoA reductase in cultures of human HEP G2 cells, determined by decreased incorporation of sodium [14C]acetate into cholesterol.; assay type: cell-based, HepG2
T3 sequence (P04035 whole entry): T2 sequence (whole entry)
In short: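 They were preincubated for 1 h with compound at three concentrations, or with solvent as control, then labeled with [14C]sodium acetate for 3 h. [3H]cholesterol served as internal standard. Cells were saponified, lipids extracted with chloroform/methanol 2:1, and cholesterol isolated by TLC. IC50 came from the treated/control [14C]cholesterol ratio plotted against concentration.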

Row | SMILES | IC50 [1] | Relative potency [2] | IC50 [3]
1 | O=C1C[C@H](O)C[C@@H](/C=C/c2c(-c3ccc(F)cc3)cc(-c3ccccc3)nc2C2CCCCC2)O1 | 30 nM | > 0.01 | > 5000 nM
2 | CC(C)c1cc(-c2ccccc2)nc(-c2ccc(F)cc2)c1/C=C/[C@@H]1C[C@@H](O)CC(=O)O1 | 4 nM | 5 | 10 nM
3 | CC(C)c1nc(-c2ccccc2)cc(-c2ccc(F)cc2)c1CCC1C[C@@H](O)CC(=O)O1 (some centres undefined) | 19 nM | 0.14 | 370 nM
4 | CC(C)c1nc(-c2ccc(F)cc2)nc(-c2ccc(F)cc2)c1/C=C/[C@@H]1C[C@@H](O)CC(=O)O1 | 1 nM | 2.78 | 18 nM
5 | CC[C@H](C)C(=O)O[C@H]1C[C@@H](C)C=C2C=C[C@H](C)[C@H](CC[C@@H]3C[C@@H](O)CC(=O)O3)[C@H]21 [LOVASTATIN] | 8 nM |  | 
6 | CC(C)c1cc(-c2ccc(F)cc2)c(/C=C/[C@@H]2C[C@@H](O)CC(=O)O2)c(C(C)C)n1 | 3 nM |  | 
7 | CC(C)c1nc(-c2ccc(F)cc2)cc(-c2ccc(F)cc2)c1/C=C/[C@@H]1C[C@@H](O)CC(=O)O1 | 2 nM | 6.67 | 7.5 nM
8 | Cc1nc(C)c(/C=C\[C@@H]2C[C@@H](O)CC(=O)O2)c(-c2ccc(Cl)cc2)n1 | > 1000 nM |  | 
9 | COc1ccc(-c2cc(-c3ccccc3)nc(C(C)C)c2/C=C/[C@@H]2C[C@@H](O)CC(=O)O2)cc1 | 13 nM | 0.33 | 150 nM
10 | Cc1cc(-c2ccc(F)cc2)c(/C=C/[C@@H]2C[C@@H](O)CC(=O)O2)c(C(C)C)n1 | 9 nM | 1 | 50 nM
11 | Cc1nc(C)c(CCC2C[C@@H](O)CC(=O)O2)c(-c2ccc(F)cc2)n1 (some centres undefined) | 1000 nM |  | 
12 | Cc1nc(C)c(/C=C/[C@@H]2C[C@@H](O)CC(=O)O2)c(-c2ccc(F)cc2)n1 | 500 nM |  | 
13 | CCc1nc(-c2ccccc2)cc(-c2ccc(F)cc2)c1/C=C/[C@@H]1C[C@@H](O)CC(=O)O1 | 40 nM |  | 
14 | Cc1nc(-c2ccccc2)cc(-c2ccc(F)cc2)c1/C=C\[C@@H]1C[C@@H](O)CC(=O)O1 | 100 nM | 0.08 | 5000 nM
15 | CC(C)c1nc(C2CCCCC2)cc(-c2ccc(F)cc2)c1/C=C/[C@@H]1C[C@@H](O)CC(=O)O1 | 4 nM | 5.26 | 9.5 nM
16 | Cc1cc(-c2ccc(F)cc2)c(/C=C/[C@@H]2C[C@@H](O)CC(=O)O2)c(C)n1 | 260 nM | 0.03 | 2000 nM
17 | Cc1nc(C)c(/C=C/[C@@H]2C[C@@H](O)CC(=O)O2)c(-c2ccc(Cl)cc2)n1 | 600 nM |  | 
18 | CC(C)(C)c1nc(-c2ccccc2)cc(-c2ccc(F)cc2)c1/C=C/[C@@H]1C[C@@H](O)CC(=O)O1 | 18 nM |  | 

Next, values leading:

Row | IC50 [1] | Relative potency [2] | IC50 [3] | SMILES
19 | 36 nM |  |  | CC(C)c1nc(-c2ccccc2)cc(-c2ccc(C(F)(F)F)cc2)c1/C=C/[C@@H]1C[C@@H](O)CC(=O)O1
20 | 94 nM |  |  | Cc1cc(-c2ccc(Cl)cc2)c(/C=C/[C@@H]2C[C@@H](O)CC(=O)O2)c(C)n1
21 | 3 nM |  |  | CCc1nc(-c2ccccc2)cc(-c2ccc(F)cc2)c1CCC1C[C@@H](O)CC(=O)O1 (some centres undefined)
22 | 3 nM | 10.4 | 4.8 nM | CC(C)c1nc(-c2ccc(F)cc2)c(/C=C/[C@@H]2C[C@@H](O)CC(=O)O2)c(C(C)C)n1
23 | 1 nM | 2.5 | 20 nM | CC(C)c1nc(C(C)(C)C)cc(-c2ccc(F)cc2)c1/C=C/[C@@H]1C[C@@H](O)CC(=O)O1
24 | 3 nM | 10 | 5 nM | CC(C)c1nc(-c2ccccc2)cc(-c2ccc(F)cc2)c1/C=C/[C@@H]1C[C@@H](O)CC(=O)O1 [GLENVASTATIN]
25 | 1 nM | 1.92 | 26 nM | CC(C)c1nc(C2CCCCC2)nc(-c2ccc(F)cc2)c1/C=C/[C@@H]1C[C@@H](O)CC(=O)O1
26 | 5 nM | 2.5 | 20 nM | Cc1ccc(C)c(-c2cc(-c3ccc(F)cc3)c(/C=C/[C@@H]3C[C@@H](O)CC(=O)O3)c(C(C)C)n2)c1
27 | 38 nM | 0.56 | 90 nM | Cc1nc(-c2ccccc2)cc(-c2ccc(F)cc2)c1/C=C/[C@@H]1C[C@@H](O)CC(=O)O1
28 | > 1000 nM |  |  | Cc1cc(-c2ccc(F)cc2)c(/C=C\[C@@H]2C[C@@H](O)CC(=O)O2)c(C)n1
29 | 8 nM |  |  | Cc1cc(C)cc(-c2cc(-c3ccc(F)cc3)c(/C=C/[C@@H]3C[C@@H](O)CC(=O)O3)c(C(C)C)n2)c1
30 | 3 nM | 10 | 5 nM | CC(C)c1nc(-c2ccccc2)nc(-c2ccc(F)cc2)c1/C=C/[C@@H]1C[C@@H](O)CC(=O)O1
